Results taken from ChEMBL document CHEMBL1129253, “Synthesis and pharmacological activity of triazole derivatives inhibiting eosinophilia” (1996).

Legend:
Rattus norvegicus [1] = assay: Tested for sephadex-induced lung Eosinophilia inhibition at 30 mg/kg in rat; assay type: functional
Procedure, shortened: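 Male Wistar rats (5/group) received 1 mL Sephadex G-200 (0.5 mg/mL in saline, boiled 5 h) by tail vein on days 0, 3 and 5. Drug or vehicle was given ip 10 min before each injection. On day 7, lungs were lavaged three times with heparinized PBS at 37 °C. Eosinophils and total cells were counted in Hinkelman reagent. % inhibition compares group-mean eosinophil/total ratios with vehicle.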

Rattus norvegicus [2] = assay: Inhibitory activity against eosinophilia when administered orally in rats; details: po, read-out: ID50 (the source's name)
Rattus norvegicus [3] = assay: Inhibitory activity against eosinophilia when administered intraperitoneally in rats; details: ip, read-out: ID50 (the source's name)

Row | SMILES | inhibition in vivo at 30 mg/kg (Rattus norvegicus [1]) [%] | ED50 (Rattus norvegicus [2]) [mg/kg] | ED50 (Rattus norvegicus [3]) [mg/kg]
1 | C/N=C(\S)c1nccnc1N | 27 |  | 
2 | CCOC(=O)C(=O)Nc1ccc(-c2nc(N)n(/C(S)=N/C)n2)cc1 | 49 |  | 
3 | C/N=C(\S)n1nc(C)nc1N | 13 |  | 
4 | Nc1ncnn1/C(S)=N/Cc1ccccc1 | 40 |  | 
5 | C/N=C(\S)n1nc(-c2ccccc2)nc1N | 54 |  | 
6 | CCCC/N=C(\S)n1ncnc1N | 21 |  | 
7 | C/N=C(\S)n1ncnc1N | 93 |  | 
8 | C/N=C(\S)n1nccc1N | 27 |  | 
9 | C/N=C(\S)c1[nH]cnc1N | 5 |  | 
10 | CN(C)C(=S)n1ncnc1N | 34 |  | 
11 | S=C(NC1CCCCC1)n1cncn1 | 0 |  | 
12 | Nc1ncnn1/C(S)=N/CCCCCO | -17 |  | 
13 | Nc1ncnn1/C(S)=N/c1ccccc1 | -7 |  | 
14 | C/N=C(\S)n1nc(-c2ccc(C#N)cc2)nc1N | 87 |  | 
15 | C/N=C(\S)Nc1ccc(-c2nc(N)n(/C(S)=N/C)n2)cc1 | 31 |  | 
16 | CNC(=S)n1nc(SC)nc1N | 54 |  | 
17 | CS(=O)(=O)n1ncnc1N | -40 |  | 
18 | C/N=C(\S)n1nc(-c2ccc(C)cc2)nc1N | 65 |  | 

Row | SMILES | inhibition in vivo at 30 mg/kg (Rattus norvegicus [1]) [%] | ED50 (Rattus norvegicus [2]) [mg/kg] | ED50 (Rattus norvegicus [3]) [mg/kg]
19 | C/N=C(\S)c1c[nH]nc1N | -22 |  | 
20 | CCOCCC/N=C(\S)n1ncnc1N | 1 |  | 
21 | CNC(=S)n1nc(-c2ccc(OC)cc2)nc1N | 70 |  | 
22 | CNC(=S)n1ncnc1NC | -1 |  | 
23 | C/N=C(\S)n1nc(-c2ccc(Cl)cc2)nc1N | 88 | 0.3 | 0.07
24 | C/N=C(\S)c1cccnc1N | 27 |  | 
25 | C/N=C(\S)c1sccc1N | 4 |  | 
26 | C/N=C(\S)c1ccccc1N | 47 |  | 
27 | CCC/N=C(\S)n1ncnc1N | 93 |  | 
28 | CNC(=O)n1ncnc1N | 40 |  | 
29 | CSC(=S)n1ncnc1N | 36 |  | 
30 | C/N=C(\S)n1nnnc1N | 53 |  | 
31 | C/N=C(\S)c1ncccc1N | 9 |  | 
32 | CCCCCC/N=C(\S)n1ncnc1N | -1 |  | 
33 | Nc1ncnn1/C(S)=N/C1CCCCC1 | 31 |  | 
34 | C/N=C(\S)n1nc(N)nc1N | 53 |  | 
35 | C/N=C(\S)n1cnc(N)n1 | 25 |  | 
